High-throughput results deposited in PubChem BioAssay by Johns Hopkins Ion Channel Center.
Kir21 block: inhibitors of mouse Kir2.1 inward-rectifier potassium channel; Inward rectifier potassium channel 2 (Mus musculus), P35561; B-score at 10 µM; HEK293-Kir2.1, FluxOR thallium flux fluorescence; active compounds read low; actives 0.85% (n = 310,000);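 active means fluorescence ratio B-score at or below minus 3 SD of library scores, with starting-brightness B-score within 2 SD, cut at about -4.2 in these data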;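 further: channel flux triggered by added potassium and thallium sulfate stimulus; B-score of peak minus minimum fluorescence over baseline after thallium stimulus; more negative B-score means stronger Kir2.1 block with less thallium influx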
KCNQ1 act: potentiators or activators of KCNQ1 channel, primary screen, cell-based, thallium flux, high-throughput; Potassium voltage-gated channel subfamily KQT member 1 (Homo sapiens), P51787; CHO-K1 KCNQ1, thallium flux FluxOR fluorescence; active compounds read high; B-score at 10 µM; actives 0.35% (n = 310,000);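 active means fluorescence ratio B-score, a plate-corrected score, at least three library SD, with initial intensity B-score within 5 SD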
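Medium – assay buffer, equal DMSO in all wells · Material – CHO-K1 cell line with stable KCNQ1 potassium channel expression · Signal – kinetic FluxOR thallium fluorescence, 10-s 1-Hz baseline, 110-s post-stimulus read · Compound – single concentration per compound, DMSO matched to controls · Schedule – 37 °C overnight plating, 90-min dark dye load, 20-min compound pretreatment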
hERG protect: hERG rescue from dofetilide block, primary screen, cell-based, CHO-hERG, FluxOR thallium flux, dofetilide IC70. Voltage-gated inwardly rectifying potassium channel KCNH2 (Homo sapiens), Q12809. dofetilide IC70 present. activation (rescue from dofetilide block), less the hit threshold, % at 10 µM. actives 0.51% (n = 310,000). AID 1511, 2009;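 active means activation above the mean of controls blocked by dofetilide plus 5 SD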;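 further: thallium influx through hERG after potassium depolarization seen as dye fluorescence rise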
KCNK9 block: KCNK9 potassium channel inhibitors, primary screen, HEK293 cells, thallium flux | FluxOR thallium flux fluorescence; active compounds read low | B-score at 10 µM | actives 1.2% (n = 310,000);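 active means ratio B-score over 3 SD below the library mean, with starting fluorescence within 5 SD of its mean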;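 further: negative B-score means less thallium flux so channel inhibition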
Target sequence (Q9NPC2 whole entry, looked up): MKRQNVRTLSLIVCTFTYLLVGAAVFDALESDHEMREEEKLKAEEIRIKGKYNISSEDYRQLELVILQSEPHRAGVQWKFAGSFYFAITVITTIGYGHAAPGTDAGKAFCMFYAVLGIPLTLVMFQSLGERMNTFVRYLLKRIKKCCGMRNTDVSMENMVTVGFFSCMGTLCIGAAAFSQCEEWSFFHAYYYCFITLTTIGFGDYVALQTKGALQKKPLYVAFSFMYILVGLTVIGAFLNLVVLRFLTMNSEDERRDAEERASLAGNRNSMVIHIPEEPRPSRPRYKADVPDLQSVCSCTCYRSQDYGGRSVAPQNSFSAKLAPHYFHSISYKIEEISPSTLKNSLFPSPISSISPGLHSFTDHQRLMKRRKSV
KCNQ1 inh: inhibitors of human KCNQ1 channel, primary screen, cell-based, thallium flux, high-throughput. CHO-K1 KCNQ1, FluxOR thallium flux fluorescence; active compounds read high. B-score at 10 µM. Potassium voltage-gated channel subfamily KQT member 1 (Homo sapiens), P51787. actives 1.3% (n = 310,000);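 active means compounds whose thallium flux B-score, printed positive for inhibition, exceeds three library SD while starting fluorescence stays within three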;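 further: channel opened by potassium depolarization with thallium stimulus after 20 min compound exposure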
KCNK3 block: human KCNK3 channel inhibitors, primary screen, CHO cells, FluxOR thallium flux, B-score; Potassium channel subfamily K member 3 (Homo sapiens), O14649; FluxOR fluorescence; active compounds read low; B-score at 10 µM; actives 0.84% (n = 340,000); AID 602410, 2012;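 active means B-score under library mean minus 4 SD, starting fluorescence ratio at most library mean plus 5 SD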;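 further: more negative B-score means stronger inhibition of thallium flux through KCNK3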
KCNK3 confirm: retest of human KCNK3 channel inhibitors, confirmation, CHO cells, FluxOR thallium flux, triplicate. shares compounds with KCNK3 block. FluxOR fluorescence; 0% buffer, 100% carvedilol maximal block. ratio percent of control, % at 10 µM. actives 99% (n = 2,400). AID 651638, 2012;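 active means ratio percent of control, averaged over triplicates, above buffer control mean plus 5 SD, cut at about 64% in these data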;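 further: ratio is the fluorescence rise from min to max over baseline after thallium stimulus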
KCNK3 uninduced: thallium flux inhibition in non-induced cells, primary screen, counter-screen for KCNK3 inhibitor project, cell-based, non-induced KCNK3 line, FluxOR thallium, triplicate; shares compounds with KCNK3 block; non-induced KCNK3 parental cells; active compounds read low; thallium flux ratio (lower = more inhibition) at 10 µM; actives 40% (n = 2,400); AID 651747, 2012;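 active means thallium flux ratio, averaged over three wells, more than 5 SD below the buffer control mean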;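 further: host cells are CHO cells without KCNK3 induction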
Hits are given with their value. An excerpt weighted towards active compounds, which were near 3.8% of everything screened.

Results for O=C(CSc1nc2ccccc2c(=O)n1Cc1ccco1)c1ccccc1 ?
Kir21 block: inactive; KCNQ1 act: inactive; hERG protect: inactive; KCNK9 block: inactive; KCNQ1 inh: inactive; KCNK3 block: -11; KCNK3 confirm: 91; KCNK3 uninduced: inactive

What do the screens show for `Cc1ccccc1CN1C[C@@H]2C[C@@H](c3cn[nH]c3-c3ccc(F)cc3)N3CCC[C@@]23C1=O`?
Kir21 block: inactive; KCNQ1 act: inactive; hERG protect: inactive; KCNK9 block: inactive; KCNQ1 inh: inactive; KCNK3 block: inactive

Results for O=c1c(-c2ccccc2)c(-c2ccccc2)oc2cc(O)cc(O)c12 ?
Kir21 block: inactive; KCNQ1 act: inactive; hERG protect: inactive; KCNK9 block: inactive; KCNQ1 inh: 13; KCNK3 block: -9; KCNK3 confirm: 112; KCNK3 uninduced: inactive

What do the screens show for `CC(C)CC(O)(c1ccccc1)C(CN1CCOCC1)c1ccccc1` (configuration not stated)?
Kir21 block: inactive; KCNQ1 act: inactive; hERG protect: inactive; KCNK9 block: inactive; KCNQ1 inh: inactive; KCNK3 block: inactive

What do the screens show for `CCOc1ccc(N2C(=O)CC(SCc3nc4ccccc4[nH]3)C2=O)cc1` (configuration not stated)?
Kir21 block: inactive; KCNQ1 act: inactive; hERG protect: inactive; KCNK9 block: inactive; KCNQ1 inh: inactive; KCNK3 block: inactive

How did Nn1c(C2COc3ccccc3O2)n[nH]c1=S (configuration not stated) do in these assays?
Kir21 block: inactive; KCNQ1 act: inactive; hERG protect: inactive; KCNK9 block: inactive; KCNQ1 inh: inactive; KCNK3 block: inactive

How did O=C1OC[C@H](Cc2ccc3c(c2)OCO3)/C1=C\c1ccc2c(c1)OCO2 do in these assays?
Kir21 block: inactive; KCNQ1 act: inactive; hERG protect: inactive; KCNK9 block: inactive; KCNQ1 inh: inactive; KCNK3 block: -9.7; KCNK3 confirm: 133; KCNK3 uninduced: inactive

What do the screens show for `COc1cc(C2Nc3ccccc3C(=O)N2c2ccccc2OC)ccc1O` (configuration not stated)?
Kir21 block: inactive; KCNQ1 act: inactive; hERG protect: inactive; KCNK9 block: inactive; KCNQ1 inh: inactive; KCNK3 block: inactive

What do the screens show for `Cc1cccc(C)c1OCC(=O)Nc1cccc(-c2nnc(-c3ccccc3)o2)c1`?
Kir21 block: inactive; KCNQ1 act: inactive; hERG protect: inactive; KCNK9 block: inactive; KCNQ1 inh: inactive; KCNK3 block: inactive

How did COC1(OC)C(/C=C/c2ccc(C)cc2)C(C#N)(C#N)C1(OC)OC (configuration not stated) do in these assays?
Kir21 block: inactive; KCNQ1 act: inactive; hERG protect: inactive; KCNK9 block: inactive; KCNQ1 inh: inactive; KCNK3 block: -10; KCNK3 confirm: 133; KCNK3 uninduced: 0.14

How did CCCc1cc(C(=O)Nc2ccc(C(=O)c3ccccc3)cc2)n(C)n1 do in these assays?
Kir21 block: inactive; KCNQ1 act: inactive; hERG protect: inactive; KCNK9 block: inactive; KCNQ1 inh: inactive; KCNK3 block: -13; KCNK3 confirm: 132; KCNK3 uninduced: 0.15

What do the screens show for `CCCCC(=O)Nc1ccc(C(=O)c2ccccc2)cc1`?
Kir21 block: inactive; KCNQ1 act: inactive; hERG protect: inactive; KCNK9 block: -6.8; KCNQ1 inh: inactive; KCNK3 block: inactive; KCNK3 confirm: 96; KCNK3 uninduced: inactive

Results for Cc1cc(Cl)ccc1OCC(=O)N(Cc1cccs1)C1CCS(=O)(=O)C1 (configuration not stated) ?
Kir21 block: inactive; KCNQ1 act: inactive; hERG protect: inactive; KCNK9 block: inactive; KCNQ1 inh: inactive; KCNK3 block: -9.9; KCNK3 confirm: 59; KCNK3 uninduced: 0.16

How did O=C(c1ccco1)N1CCCC(c2nc3c(nnn3Cc3ccccc3)c(=O)[nH]2)C1 (configuration not stated) do in these assays?
Kir21 block: inactive; KCNQ1 act: inactive; hERG protect: inactive; KCNK9 block: inactive; KCNQ1 inh: inactive; KCNK3 block: inactive

Results for CCn1c(SCC(=O)Nc2cccc(F)c2)nc2c(c1=O)SC(C)C2 (configuration not stated) ?
Kir21 block: inactive; KCNQ1 act: inactive; hERG protect: inactive; KCNK9 block: inactive; KCNQ1 inh: inactive; KCNK3 block: -8.9; KCNK3 confirm: 88; KCNK3 uninduced: inactive

Results for Cc1cc(OCC(=O)N2CCc3ccccc3C2)c(C)cc1Br ?
Kir21 block: inactive; KCNQ1 act: inactive; hERG protect: inactive; KCNK9 block: inactive; KCNQ1 inh: inactive; KCNK3 block: -8.8; KCNK3 confirm: 130; KCNK3 uninduced: 0.14

How did O=C(Nc1ccc(Oc2cccnc2)cc1)C1CCN(Cc2ccccc2)CC1 do in these assays?
Kir21 block: inactive; KCNQ1 act: inactive; hERG protect: inactive; KCNK9 block: inactive; KCNQ1 inh: inactive; KCNK3 block: inactive

Results for Cc1cc(C)cc(NC(=S)Nc2ccc(Cl)c(Cl)c2)c1 ?
Kir21 block: inactive; KCNQ1 act: inactive; hERG protect: inactive; KCNK9 block: inactive; KCNQ1 inh: 12; KCNK3 block: -14; KCNK3 confirm: 146; KCNK3 uninduced: 0.11

Results for O=C(c1cc2cc(F)ccc2[nH]1)N1CCN(C(=O)c2ccco2)CC1 ?
Kir21 block: inactive; KCNQ1 act: inactive; hERG protect: inactive; KCNK9 block: inactive; KCNQ1 inh: inactive; KCNK3 block: inactive

How did CCOC(=O)C1=C(CC)Nc2ccccc2N/C1=N\S(=O)(=O)c1ccc(C(=O)OCC)cc1 do in these assays?
Kir21 block: inactive; KCNQ1 act: inactive; hERG protect: inactive; KCNK9 block: inactive; KCNQ1 inh: inactive; KCNK3 block: inactive

Results for Cc1cc2oc(=O)cc(CN(C)Cc3cccc(F)c3)c2cc1C ?
Kir21 block: inactive; KCNQ1 act: inactive; hERG protect: inactive; KCNK9 block: inactive; KCNQ1 inh: inactive; KCNK3 block: -8.7; KCNK3 confirm: 112; KCNK3 uninduced: inactive

What do the screens show for `CCOc1ccccc1C(=O)OCC(=O)NCCc1ccc(OC)cc1`?
KCNK3 block: inactive

How did O=C(C1CCN(S(=O)(=O)c2cccc3nsnc23)CC1)N1CC=C(c2ccccc2)CC1 do in these assays?
Kir21 block: inactive; KCNQ1 act: inactive; hERG protect: inactive; KCNK9 block: inactive; KCNQ1 inh: inactive; KCNK3 block: inactive
